High-throughput results: PubChem, several laboratories
This excerpt belongs to a sample that is enriched for hits.
Beta2AR agonist – activates human beta-2 adrenergic receptor causing internalization | Am2.2-beta2AR cells, FAP receptor internalization, flow cytometry | response, % (no concentration beside the values) | 0.43% of 340,000 active | AID 504454;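 active = response above a set limit, near 3 SD of response in nonfluorescent compounds, cut at about 42% in these data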
VLA-4 inh – inhibition in a human VLA-4 binding assay | inhibition, % (about 7 µM as worked out from the volumes in the protocol) | P13612 | VLA-4 expressing cells, ligand binding flow cytometry | 0.2% of 330,000 active; in the data active = inhibition above about 50%
UPR XBP1 act – adaptive UPR (XBP1) activation; 0.33% of 330,000 active; CHO-XBP1 luciferase reporter, IRE1-XBP1 UPR activation, luminescence; percent of tunicamycin response, DMSO as zero; activation, % at 20 µM; AID 463104;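 active = versus positive control, 20 µM dose yields 30% or more activation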;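 note: 100% = tunicamycin at 10 µg/mL and 0% = DMSO only wells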
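Material: CHO cell line with stable XBP1 luciferase reporter; schedule: 16-18 h cell attachment at 37 °C, then 6 h compound exposure; signal: glow luminescence from Steady-Glo reagent; medium: serum-containing F12 medium, 10% FBS; benchmarks: tunicamycin 10 µg/mL and vehicle-only wells; read-out: percent activation relative to tunicamycin reference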
CHOP inh – inhibitors of CHOP induction in ER stress response. AID 2732. inhibition, % at 10 µM. CHO-K1 CHOP-promoter luciferase, tunicamycin-induced, 15-18 h. 3.8% of 220,000 active;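 active = compounds that reduced the stress-induced luciferase reporter signal by more than about 70% of percent inhibition, limit read from the data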;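 note: 0% = tunicamycin plus vehicle and 100% = wells without tunicamycin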
CHOP UPR activ – activators of apoptotic arm of unfolded protein response (CHOP); CHO-CHOP luciferase reporter, UPR activation, luminescence; percent of tunicamycin response over DMSO baseline; activation, % at 10 µM; 0.34% of 330,000 active; AID 449763;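 active = at 10 µM dose, activation of 40% or more, normalized to positive control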;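 note: 100% = tunicamycin at 10 µg/mL and 0% = DMSO alone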
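Dosing – one dose, 10 µM in 0.5% DMSO · System – CHO-CHOP cells, stable luciferase reporter of PERK-eIF2a-CHOP signalling · Input – 500 cells/well · Control set – tunicamycin 10 µg/mL final as positive, DMSO-only wells as negative · Timing – 6 h compound treatment, 37 °C · Measure – % activation vs tunicamycin · Technique – luminescence read with Steady-Glo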
UPR CHOP confirm – apoptotic UPR (CHOP) activation, confirmed | shares compounds with CHOP UPR activ | CHO-CHOP cells, CHOP-luciferase reporter luminescence; percent of tunicamycin response, DMSO as zero | activation, % at 10 µM | 64% of 1,000 active | AID 463112; in the data active = activation above about 33%;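 note: 0% = DMSO wells and 100% = tunicamycin 10 µg/mL wells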
XBP1 UPR conf – confirmation of adaptive unfolded protein response (XBP1) activators; AID 485299; activation, % at 20 µM; shares compounds with UPR XBP1 act; 63% of 1,000 active; CHO-XBP1 IRE1-XBP1 luciferase reporter, luminescence;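 active = reporter signal at least 30% of the positive control's activation in two or more of four replicate wells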;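 note: plate controls were DMSO negative control for no effect and tunicamycin 10 µg/mL positive control for full effect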
Active calls of the source: *; i = inactive; x = not tested or not shown.

SMILES | Beta2AR agonist | VLA-4 inh | UPR XBP1 act | CHOP inh | CHOP UPR activ | UPR CHOP confirm | XBP1 UPR conf
O=c1[nH]c(-c2ccc(-c3cccc(Cl)c3)o2)nc2ccccc12 | 0 | 6 | 92* | x | 74* | 105* | 176*
CCOC(=O)c1c(NC(C)=O)sc2c1CCC(C=O)=C2Sc1ccccc1 | -140 | -66 | 64* | -14 | 294* | 632* | 12
CCC(C(=O)N/N=C(\C)c1cccnc1)c1ccccc1 (stereo not drawn) | 6 | -4 | -2 | x | -1 | x | x
CCOC(=O)Cc1csc(/N=C/c2c(O)n(-c3ccc(C)c(C)c3)c(=O)c3ccccc23)n1 | 2 | -17 | 95* | 59 | 66* | 63* | 155*
COC(=O)N=Nc1c(O)[nH]c2ccc(Br)cc12 | -13 | -3 | 1 | 7 | 0 | x | x
COc1cc(SC#N)ccc1N=Cc1c(C)[nH]n(-c2ccc(Cl)cc2)c1=O | 10 | 0 | 101* | 104* | 86* | 89* | 134*
O=C(NCCCNc1ccc(C(F)(F)F)cc1[N+](=O)[O-])c1ccc(Cl)cc1 | -6 | -1 | -3 | 50 | -1 | x | x
CN(c1ccccc1)S(=O)(=O)c1cccc(C(=O)NCCc2ccc(O)c(O)c2)c1 | 0 | 6 | 97* | -91 | 93* | 82* | 64*
Cc1ccc(S(=O)(=O)NCC(=O)OCC(=O)N(C)C2CCCCC2)cc1 | -7 | 21 | -1 | x | -1 | x | x
O=[N+]([O-])c1ccc(Cl)c(-c2ccc(/C=N/c3c(-c4ccco4)nc4ccccn34)o2)c1 | 8 | -241 | 90* | 54 | 74* | 0 | 95*
CCOc1cc(/C=C2/C(=N)N3C=CSC3=NC2=O)ccc1OCCCOc1ccccc1C | 4 | -14 | 265* | 85* | 78* | 36* | 134*
Cc1ccc(F)cc1N=Cc1c(O)c2ccccc2oc1=O | -2 | 3 | 76* | x | 148* | 131* | 141*
COCCn1c(SCC(=O)Nc2cc(C)on2)nc2ccccc2c1=O | 3 | 8 | -3 | x | 0 | x | x
O=C(Nc1ccc(-c2nc3ccccc3o2)cc1)c1ccc2c(c1)OCO2 | -14 | 7 | 88* | 85* | 46* | 7 | 24
Cc1ccc(S(=O)(=O)NCCC(=O)N2CCC(C)CC2)cc1 | -7 | 2 | 7 | x | 0 | x | x
C#CCn1c(=NC(=O)c2ccc(S(=O)(=O)N3CCc4ccccc4C3)cc2)sc2cc(S(N)(=O)=O)ccc21 | 7 | 17 | 58* | 110* | 82* | 20 | 83*
CN(C)c1ccc(/C=N/NC(=O)C2COc3ccccc3O2)o1 (stereo not drawn) | -6 | 0 | 4 | -5 | -1 | x | x
O=C(COC(=O)c1cc[n+]([O-])cc1)Nc1cc([N+](=O)[O-])ccc1Cl | 1 | -6 | -3 | x | 0 | x | x
C=CCN1C(=O)c2ccc(C(=O)NCC(=O)Nc3c(C)cc(C)cc3C)cc2C1=O | -24 | -10 | -5 | x | -1 | x | x
O=CC1=C(c2ccccc2)Oc2ccccc2O1 | 67* | 9 | 37* | x | 67* | 72* | 33*
CCc1ccc(-n2c(SCC(=O)c3ccc4c(c3)NC(=O)CO4)nc3ccccc3c2=O)cc1 | -3 | -5 | 61* | 27 | 62* | 115* | 118*
Cc1cc(C)c(S(=O)(=O)NCCc2cc3ccc(C)c(C)c3[nH]c2=O)c(C)c1 | 11 | 0 | 1 | x | 1 | x | x
CC(C)c1cccc(-c2ccc3c(c2)S(=O)(=O)c2cccc(C(=O)NCc4ccccc4Cl)c2C3=O)c1 | 0 | 3 | 99* | x | 49* | 34* | 109*
Cc1ccc(C(=O)Cn2c(C(=O)/C=C/c3ccccc3)nc3ccccc32)cc1 | 14 | 15 | 32* | 27 | 249* | 325* | 46*
O=C(NC(=S)Nc1ccc(NC(=O)c2cccs2)cc1)c1cc2ccccc2o1 | -7 | 35 | 121* | 76* | 57* | 46* | 106*
SMILES | Beta2AR agonist | VLA-4 inh | UPR XBP1 act | CHOP inh | CHOP UPR activ | UPR CHOP confirm | XBP1 UPR conf
Brc1ccc(/C=N/Nc2nncc(-c3ccccc3)n2)o1 | x | 20 | -2 | 37 | 2 | x | x
COCCC(=O)Nc1c(-c2ccccc2)c2cc(Br)ccc2[nH]c1=O | 1 | -4 | -2 | x | 2 | x | x
COC(=O)c1c(C)[nH]c(O)c1C=Nc1ccc(C(C)C)cc1 | -2 | -17 | 2 | 26 | 8 | x | x
CC(=O)Nc1ccc(N=Cc2c(O)c(C(=O)Nc3ccccc3)cc3ccccc23)cc1 | x | i | 90* | 40 | 45* | 43* | 13
CN1CCN(C2=C(Cl)C(=O)c3ccccc3C2=O)CC1 | 28 | x | x | x | x | x | x
O=C(N/N=C/c1cccc([N+](=O)[O-])c1)c1cc2c(ccc3ccccc32)o1 | 20 | 8 | 40* | -29 | 104* | 77* | 16
Cc1cc(=O)oc2c(C)c3occc3cc12 | 4 | 11 | 2 | x | -1 | x | x
CCC1CCCCN1C(=O)COC(=O)c1ccc(Br)o1 (stereo not drawn) | -5 | 5 | 0 | x | 2 | x | x
COc1ccc(-c2csc3nc(-c4ccc(C)cc4)oc(=O)c23)cc1OC | 14 | 26 | 59* | 63 | 57* | 32 | 42*
O=C(COC(=O)CN1CCSC1=O)Nc1ccc(F)cc1Cl | 32 | 10 | -3 | x | 1 | x | x
Cc1ccc(C(C[N+](=O)[O-])n2nc(C)cc2C)cc1 (stereo not drawn) | 18 | 12 | 55* | -28 | 57* | 83* | 20
CCOC(=O)N1CCN(C(=O)C2CCN(c3nnc(-n4cccc4)s3)CC2)CC1 | -4 | 7 | -1 | x | 0 | x | x
COc1cccc(-c2c(-c3cc(OC)cc(OC)c3)n(C)c3ccc(-c4cnc(N5CCOCC5)nc4)cc23)c1 | 5 | 13 | 124* | x | 104* | 28 | 93*
Cc1cc(C)cc(N(CC(=O)Nc2ccc(-c3nc4ccc(C)cc4s3)cc2)S(C)(=O)=O)c1 | 4 | 5 | 1 | 52 | 6 | x | x
